The record followed here is ChEMBL document CHEMBL1275244, “Antimicrobial resistance among respiratory pathogens in Spain: latest data and changes over 11 years (1996-1997 to 2006-2007)” (2010).

In brackets after ≈: the same amount, converted by molar mass. Bounds are passed on as bounds.

Common to all, as to type: functional
Experiment [1] relates to Streptococcus pneumoniae. Description: Antimicrobial activity against Streptococcus pneumoniae clinical isolates assessed as susceptible isolates by PK/PD technique in presence of […] beta-lactamase inhibitor clavulanic acid.
For experiment [2], the system named is Haemophilus influenzae. Description: Antimicrobial activity against Haemophilus influenzae clinical isolates assessed as resistant isolates by broth dilution method in presence of beta-lactamase inhibitor clavulanic acid. The essentials: (§1)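 H. influenzae clinical isolates were stored at −70°C in duplicate and recovered by the hot-loop touching method without repeated thawing. MICs were determined by CLSI broth microdilution in Haemophilus test medium, following the method current in the study year. Each medium batch was checked for growth support with H. influenzae ATCC 10211. Controls were H. influenzae ATCC 49247 and ATCC 49766 and E. coli ATCC 35218. Categories were assigned per CLSI M100-S19.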
In general terms: Broth dilution looks for growth in wells or tubes with falling amounts of substance.

The subject of experiment [3] is Streptococcus pneumoniae. Description: Antimicrobial activity against Streptococcus pneumoniae clinical isolates assessed as susceptible isolates by PK/PD technique in presence of beta-lactamase inhibitor clavulanic acid.
The test system of experiment [4] is Streptococcus pneumoniae. The experiment can be described thus: Antimicrobial activity against Streptococcus pneumoniae clinical isolates assessed as resistant isolates by broth dilution method in presence of beta-lactamase inhibitor clavulanic acid. The essentials: (§2)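 S. pneumoniae clinical isolates were kept frozen at −70°C in duplicate and recovered by hot-loop touching to avoid repeated freeze-thaw. MICs were measured by CLSI broth microdilution as in force in the study year, with S. pneumoniae ATCC 49619 as control strain. Susceptibility categories were interpreted using CLSI M100-S19 breakpoints.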

In experiment [5] the test system is Haemophilus influenzae. Description: Antimicrobial activity against Haemophilus influenzae clinical isolates by broth dilution method in presence of beta-lactamase inhibitor clavulanic acid. A digest of the protocol: (§3)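 Clinical isolates stored in duplicate at −70°C and recovered by the hot-loop touching method. MICs by the CLSI broth microdilution method current in the study year, in Haemophilus test medium (HTM). Growth support of HTM checked with H. influenzae ATCC 10211. Controls were H. influenzae ATCC 49247 and ATCC 49766 and E. coli ATCC 35218. Susceptibility interpreted per CLSI M100-S19.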

Experiment [6] deals with Streptococcus pneumoniae. The experiment can be described thus: Antimicrobial activity against Streptococcus pneumoniae clinical isolates assessed as susceptible isolates by broth dilution method in presence of beta-lactamase inhibitor clavulanic acid. A digest of the protocol:
(§4)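 Isolates kept frozen at −70°C in duplicate and revived by hot-loop touching. MICs by the CLSI broth microdilution method active in the year of study, with S. pneumoniae ATCC 49619 as control. Categories assigned with CLSI M100-S19 breakpoints.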

In experiment [7] the test system is Haemophilus influenzae. The experiment can be described thus: Antimicrobial activity against Haemophilus influenzae clinical isolates assessed as susceptible isolates by broth dilution method in presence of beta-lactamase inhibitor clavulanic acid. The essentials:
as §3

For experiment [8], the system named is Haemophilus influenzae. The experiment can be described thus: Antimicrobial activity against Haemophilus influenzae clinical isolates assessed as susceptible isolates by PK/PD technique in presence of beta-lactamase inhibitor clavulanic acid.
The subject of experiment [9] is Streptococcus pneumoniae. Description: Antimicrobial activity against Streptococcus pneumoniae clinical isolates by broth dilution method in presence of beta-lactamase inhibitor clavulanic acid. A digest of the protocol: as §4
Experiment [10] relates to Haemophilus influenzae. The experiment can be described thus: Antimicrobial activity against Haemophilus influenzae clinical isolates assessed as susceptible isolates by PK/PD technique in presence […] of beta-lactamase inhibitor clavulanic acid. Also on record: scale not given: the % may be the effect or the level left.
Experiment [11] deals with Streptococcus pyogenes. The experiment can be described thus: Antimicrobial activity against Streptococcus pyogenes clinical isolates by broth dilution method in presence of beta-lactamase inhibitor clavulanic acid. The essentials:
(§5)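 S. pyogenes clinical isolates held at −70°C in duplicate and recovered by hot-loop touching. MICs by the CLSI broth microdilution method in force in the study year, interpreted per CLSI M100-S19.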

Experiment [12] has as its system Haemophilus influenzae. The experiment can be described thus: Antimicrobial activity against Haemophilus influenzae clinical isolates by based on po dosed broth dilution method. The essentials:
as §1

In experiment [13] the test system is Streptococcus pneumoniae. The experiment can be described thus: Antimicrobial activity against Streptococcus pneumoniae clinical isolates assessed as susceptible isolates by based on parenterally dosed broth dilution method. The essentials:
as §4

For experiment [14], the system named is Streptococcus pneumoniae. Description: Antimicrobial activity against Streptococcus pneumoniae clinical isolates assessed as resistant isolates by based on po dosed broth dilution method. A digest of the protocol:
as §2

For experiment [15], the system named is Streptococcus pneumoniae. The experiment can be described thus: Antimicrobial activity against Streptococcus pneumoniae clinical isolates assessed as resistant isolates by based on parenterally dosed broth dilution method in presence of beta-lactamase inhibitor clavulanic acid. The essentials: as §2
Experiment [16] concerns Haemophilus influenzae. The experiment can be described thus: Antimicrobial activity against Haemophilus influenzae clinical isolates assessed as resistant isolates by based on po dosed broth dilution method. A digest of the protocol:
as §1

Experiment [17] deals with Streptococcus pneumoniae. Description: Antimicrobial activity against Streptococcus pneumoniae clinical isolates by based on parenterally dosed broth dilution method. A digest of the protocol: as §4
For experiment [18], the system named is Streptococcus pneumoniae. Description: Antimicrobial activity against Streptococcus pneumoniae clinical isolates assessed as susceptible isolates by po dosed PK/PD technique.
Experiment [19] deals with Streptococcus pneumoniae. The experiment can be described thus: Antimicrobial activity against Streptococcus pneumoniae clinical isolates assessed as susceptible isolates by based on po dosed broth dilution method. The essentials:
as §4

Experiment [20] has as its system Streptococcus pneumoniae. Description: Antimicrobial activity against Streptococcus pneumoniae clinical isolates assessed as susceptible isolates by based on parenterally dosed PK/PD technique.
Experiment [21] deals with Haemophilus influenzae. Description: Antimicrobial activity against Haemophilus influenzae clinical isolates assessed as susceptible isolates by based on po dosed broth dilution method. The essentials: as §3
Experiment [22] relates to Haemophilus influenzae. Description: Antimicrobial activity against Haemophilus influenzae clinical isolates by based on po dosed PK/PD technique.
Experiment [23] has as its system Streptococcus pneumoniae. The experiment can be described thus: Antimicrobial activity against Streptococcus pneumoniae clinical isolates by based on po dosed broth dilution method. A digest of the protocol:
as §4

Experiment [24] has as its system Streptococcus pyogenes. The experiment can be described thus: Antimicrobial activity against Streptococcus pyogenes clinical isolates by broth dilution method.
Experiment [25] deals with Haemophilus influenzae. Description: Antimicrobial activity against Haemophilus influenzae clinical isolates by broth dilution method.
For experiment [26], the system named is Haemophilus influenzae. The experiment can be described thus: Antimicrobial activity against Haemophilus influenzae clinical isolates assessed as susceptible isolates by PK/PD technique.
The test system of experiment [27] is Streptococcus pyogenes. The experiment can be described thus: Antimicrobial activity against Streptococcus pyogenes clinical isolates assessed as resistant isolates by broth dilution method. The essentials: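 S. pyogenes clinical isolates were held at −70°C in duplicate and revived by the hot-loop touching method. MICs were obtained by the CLSI broth microdilution procedure active in the year of study. Resistance was interpreted according to CLSI M100-S19.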

In experiment [28] the test system is Streptococcus pyogenes. Description: Antimicrobial activity against Streptococcus pyogenes clinical isolates assessed as susceptible isolates by broth dilution method. A digest of the protocol: as §5
In experiment [29] the test system is Streptococcus pneumoniae. The experiment can be described thus: Antimicrobial activity against Streptococcus pneumoniae clinical isolates assessed as susceptible isolates by PK/PD technique.
Experiment [30] concerns Haemophilus influenzae. Description: Antimicrobial activity against Haemophilus influenzae clinical isolates assessed as resistant isolates by broth dilution method.
Experiment [31] has as its system Streptococcus pneumoniae. Description: Antimicrobial activity against Streptococcus pneumoniae clinical isolates by broth dilution method.
Experiment [32] concerns Haemophilus influenzae. Description: Antimicrobial activity against Haemophilus influenzae clinical isolates assessed as susceptible isolates by broth dilution method.
For experiment [33], the system named is Streptococcus pneumoniae. The experiment can be described thus: Antimicrobial activity against Streptococcus pneumoniae clinical isolates assessed as susceptible isolates by broth dilution method. A digest of the protocol:
as §4

Experiment [34] deals with Streptococcus pneumoniae. Description: Antimicrobial activity against Streptococcus pneumoniae clinical isolates assessed as resistant isolates by broth dilution method.

For `CC1(C)S[C@@H]2[C@H](NC(=O)[C@H](N)c3ccc(O)cc3)C(=O)N2[C@H]1C(=O)O` [AMOXICILLIN], the Activity in the experiment with Streptococcus pneumoniae [1] is recorded as 98.8%; in the experiment on Haemophilus influenzae [2], 0.3%; in the experiment with Streptococcus pneumoniae [3], 94.8%; in the experiment on Streptococcus pneumoniae [4], 1.2%; with Streptococcus pneumoniae [6], 94.8%; in the experiment with Haemophilus influenzae [7], 99.7%. Besides, the figures for the Activity in the experiment on Haemophilus influenzae [8] and in the experiment with Haemophilus influenzae [10] were 97.5% and 99.7%, respectively. The MIC90 with Haemophilus influenzae [5] is 1 µg/mL; in the experiment on Streptococcus pneumoniae [9], 1 µg/mL; in the experiment on Streptococcus pyogenes [11] it was no more than 0.015 µg/mL. In addition, the MIC50 with Haemophilus influenzae [5] (Haemophilus influenzae) is 0.25 µg/mL; in the experiment on Streptococcus pneumoniae [9], no more than 0.015 µg/mL; with Streptococcus pyogenes [11], no more than 0.015 µg/mL.
For `CO/N=C(\C(=O)N[C@@H]1C(=O)N2C(C(=O)O)=C(COC(N)=O)CS[C@H]12)c1ccco1` [CEFUROXIME], the MIC50 was 0.5 µg/mL (≈ 1.18 µM) with Haemophilus influenzae [12], no more than 0.015 µg/mL in the experiment with Streptococcus pneumoniae [17], no more than 0.015 µg/mL with Streptococcus pneumoniae [23] and no more than 0.015 µg/mL with Streptococcus pyogenes [24]. Further, the MIC90 in the experiment on Haemophilus influenzae [12] was 1 µg/mL (≈ 2.36 µM); in the experiment on Streptococcus pneumoniae [17] it was 1 µg/mL (≈ 2.36 µM); with Streptococcus pneumoniae [23] it was 1 µg/mL (≈ 2.36 µM); in the experiment on Streptococcus pyogenes [24] it was no more than 0.015 µg/mL. Moreover, the Activity is listed as 83.8% with Streptococcus pneumoniae [13]; 1.3% with Streptococcus pneumoniae [14]; 5.5% with Streptococcus pneumoniae [15]; 0.1% in the experiment on Haemophilus influenzae [16]; 94.5% with Streptococcus pneumoniae [18]; 94.5% in the experiment with Streptococcus pneumoniae [19]. In addition, the Activity in the experiment on Streptococcus pneumoniae [20] is given as 99.3%; in the experiment on Haemophilus influenzae [21] it was 99.3%; in the experiment with Haemophilus influenzae [22] it was 91.4%.
Consider `CC[C@H]1OC(=O)[C@H](C)[C@@H](O[C@H]2C[C@@](C)(OC)[C@@H](O)[C@H](C)O2)[C@H](C)[C@@H](O[C@@H]2O[C@H](C)C[C@H](N(C)C)[C@H]2O)[C@](C)(OC)C[C@@H](C)C(=O)[C@H](C)[C@@H](O)[C@]1(C)O` [CLARITHROMYCIN], for which the MIC50 is 2 µg/mL (≈ 2.67 µM) against Haemophilus influenzae [25], no more than 0.015 µg/mL with Streptococcus pneumoniae [31] and no more than 0.015 µg/mL against Streptococcus pyogenes [24]. The MIC90 in the experiment with Haemophilus influenzae [25] was 4 µg/mL (≈ 5.35 µM); against Streptococcus pneumoniae [31] it was no less than 128 µg/mL; in the experiment on Streptococcus pyogenes [24], 2 µg/mL (≈ 2.67 µM). Further, the Activity is reported as 5.1% with Haemophilus influenzae [26]; 16.5% in the experiment on Streptococcus pyogenes [27]; 80.9% in the experiment with Streptococcus pyogenes [28]; 78.2% in the experiment on Streptococcus pneumoniae [29]; 0% in the experiment on Haemophilus influenzae [30]; 99.3% in the experiment with Haemophilus influenzae [32]. Further, the Activity in the experiment with Streptococcus pneumoniae [33] was 78.2%; in the experiment on Streptococcus pneumoniae [34] it was 20.9%.
For `C[C@H]1COc2c(N3CCN(C)CC3)c(F)cc3c(=O)c(C(=O)O)cn1c23.C[C@H]1COc2c(N3CCN(C)CC3)c(F)cc3c(=O)c(C(=O)O)cn1c23.O` [LEVOFLOXACIN], the MIC50 against Haemophilus influenzae [25] is no more than 0.015 µg/mL; in the experiment on Streptococcus pneumoniae [31], 0.125 µg/mL; with Streptococcus pyogenes [24], 0.125 µg/mL. Moreover, the MIC90 against Haemophilus influenzae [25] is no more than 0.015 µg/mL; in the experiment on Streptococcus pneumoniae [31] it was 0.25 µg/mL; with Streptococcus pyogenes [24] it was 0.25 µg/mL. Further, the Activity worked out at 99.9% in the experiment on Haemophilus influenzae [26]; 0% in the experiment with Streptococcus pyogenes [27]; 100% in the experiment with Streptococcus pyogenes [28]; 97.7% in the experiment on Streptococcus pneumoniae [29]; 0.1% with Haemophilus influenzae [30]; 99.9% with Haemophilus influenzae [32]. In addition, the Activity is given as 97.6% with Streptococcus pneumoniae [33] and 0.5% with Streptococcus pneumoniae [34].
Take `CC1(C)S[C@@H]2[C@H](NC(=O)Cc3ccccc3)C(=O)N2[C@H]1C(=O)O` [PENICILLIN G]: the Activity is 99.8% with Streptococcus pneumoniae [13]; 0.9% in the experiment on Streptococcus pneumoniae [14]; 0% in the experiment with Streptococcus pneumoniae [15]; 0% in the experiment with Streptococcus pyogenes [27]; 100% with Streptococcus pyogenes [28]; 77.1% in the experiment with Streptococcus pneumoniae [19]. Also, the MIC50 in the experiment with Streptococcus pneumoniae [17], against Streptococcus pneumoniae [23] and against Streptococcus pyogenes [24] was no more than 0.015 µg/mL each time. Besides, the MIC90 in the experiment on Streptococcus pneumoniae [17] was 0.5 µg/mL (≈ 1.5 µM); against Streptococcus pneumoniae [23] it was 0.5 µg/mL (≈ 1.5 µM); in the experiment on Streptococcus pyogenes [24], no more than 0.015 µg/mL.
